This note sets out measurements from ChEMBL document CHEMBL4011636, “Utilization of an Active Site Mutant Receptor for the Identification of Potent and Selective Atypical 5-HT2C Receptor Agonists” (J Med Chem, 2017).

Series [1] can be described thus: Permeability of compound at pH 7.4 by PAMPA. The note with it: read-out: permeability. It is filed as physicochemical. In general terms: The PAMPA barrier holds no transporters, so it reflects passive diffusion.
A short description of series [2]: Drug uptake in Sprague-Dawley rat brain at 30 mg/kg, po measured at 7 hrs post dose by LC/MS-MS analysis. As to conditions: read-out: Drug uptake. The format is ADME, organism-based. The method in brief: (§1)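 Male rats given 30 mg/kg orally in 0.15% docusate sodium/2% PVP-K/97.85% water. Plasma and brain were sampled at a single time point after dosing. Brain was diluted 1:2 (vol/weight) with water before homogenization (dilution factor 3). Concentrations were measured by LC/MS−MS after acetonitrile protein precipitation. Values are the average of three animals; B/P is the brain to plasma ratio.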

Series [3] in a line: Protein binding in human plasma. As to conditions: read-out: PPB (converted). The format is ADME, cell-free.
Series [4] can be described thus: Half life in human microsomes. The format is ADME, Microsome.
In series [5] the target is T1, 5-hydroxytryptamine receptor 2C (Homo sapiens) (UniProt P28335).
T1 sequence (whole entry): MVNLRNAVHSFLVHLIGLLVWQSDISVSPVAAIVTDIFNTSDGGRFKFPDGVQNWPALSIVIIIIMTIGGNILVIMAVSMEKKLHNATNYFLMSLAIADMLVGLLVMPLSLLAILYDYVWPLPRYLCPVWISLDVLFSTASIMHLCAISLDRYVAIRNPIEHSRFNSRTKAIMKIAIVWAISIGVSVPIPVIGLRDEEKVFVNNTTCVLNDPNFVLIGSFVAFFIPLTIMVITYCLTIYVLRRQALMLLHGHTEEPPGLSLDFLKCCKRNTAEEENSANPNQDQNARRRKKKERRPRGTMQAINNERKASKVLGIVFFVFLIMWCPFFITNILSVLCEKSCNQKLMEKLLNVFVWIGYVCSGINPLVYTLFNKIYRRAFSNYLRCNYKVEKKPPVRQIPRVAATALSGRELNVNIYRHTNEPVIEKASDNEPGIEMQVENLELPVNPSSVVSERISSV
Put plainly: Intrinsic activity at recombinant human 5-HT2C receptor expressed in HEK293E cells assessed as induction of intracellular Ca2+ levels after 90 secs by Fluo-4-dye based FLIPR assay relative to serotonin. As to conditions: HEK293. The format is functional, cell-based. A digest of the protocol: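 FLIPR Fluo-4 Ca2+ assay in HEK293E cells stably expressing the human receptor (VNV isoform for 5-HT2C), eleven-point concentration series, 90 s read. Response normalized to 3 μM serotonin on the same plate (defined as IA = 1). Intrinsic activity taken from a four-parameter logistic fit.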

Series [6] concerns the target 5-hydroxytryptamine receptor 2B (Homo sapiens, UniProt P41595). Put plainly: Agonist activity at recombinant human 5-HT2B receptor expressed in HEK293E cells assessed as induction of intracellular Ca2+ levels after 90 secs by Fluo-4-dye based FLIPR assay. The format is cell-based, HEK293. A digest of the protocol:
(§2)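 HEK293E cells stably expressing human receptor (VNV isoform for 5-HT2C; ~400−795 fmol/mg protein), grown in DMEM with 10% dialyzed FBS and G418. Cells plated at 20 000/well in serum-free DMEM overnight at 37 °C, then loaded 1 h at room temperature with 5 μM Fluo-4 in HBSS/25 mM HEPES. Eleven compound concentrations added on FLIPR, Ca2+ signal read for 90 s. EC50 from a four-parameter logistic fit, at least triplicate.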

A short description of series [7]: Half life in rat microsomes. It is filed as ADME, Microsome.
The nature of series [8]: Ratio of drug uptake in Sprague-Dawley rat brain to plasma at 1 mg/kg, iv measured at 1 hr post dose by LC/MS-MS analysis. The format is ADME, organism-based. As to conditions: read-out: BPR.
A short description of series [9]: Plasma concentration in Sprague-Dawley rat at 30 mg/kg, po measured at 7 hrs post dose by LC/MS-MS analysis. The format is ADME, organism-based. A digest of the protocol:
as §1

Series [10] in a line: Substrate activity at human P-gp. The format is ADME.
Series [11] in a line: Ratio of drug uptake in Sprague-Dawley rat brain to plasma at 30 mg/kg, po measured at 7 hrs post dose by LC/MS-MS analysis. The format is ADME, organism-based. The note with it: read-out: BPR. A digest of the protocol:
as §1

A short description of series [12]: Efflux ratio of permeability across basolateral to apical side in human Caco2 cells. It is filed as ADME, cell-based. As to conditions: Caco-2. Background: Passage across Caco-2 layers is used to estimate intestinal permeability.
The nature of series [13]: Plasma concentration in Sprague-Dawley rat at 1 mg/kg, iv measured at 1 hr post dose by LC/MS-MS analysis. It is filed as ADME, organism-based.
The nature of series [14]: Metabolic stability in rat liver microsomes assessed as parent compound remaining at […] after 10 mins. The format is ADME, microsome. As to conditions: read-out: Stability. In general terms: Microsomes from liver hold many membrane-bound enzymes, among them those of drug oxidation.
In series [15] the target is 5-hydroxytryptamine receptor 2A (Homo sapiens, UniProt P28223). Put plainly: Agonist activity at recombinant human 5-HT2A receptor expressed in HEK293E cells assessed as induction of intracellular Ca2+ levels after 90 secs by Fluo-4-dye based FLIPR assay. It is filed as cell-based, HEK293. A digest of the protocol: as §2
A short description of series [16]: Substrate activity at rat P-gp. The format is ADME.
Series [17] has as its target T2, 5-hydroxytryptamine receptor 2C (Homo sapiens, UniProt P28335).
T2 sequence (P28335 whole entry): T1 sequence (whole entry)
Put plainly: Agonist activity at recombinant human 5-HT2C receptor expressed in HEK293E cells assessed as induction of intracellular Ca2+ levels after 90 secs by Fluo-4-dye based FLIPR assay. It is filed as functional, cell-based, HEK293. A digest of the protocol:
as §2

Series [18] is described as follows: Drug uptake in Sprague-Dawley rat brain at 1 mg/kg, iv measured at 1 hr post dose by LC/MS-MS analysis.
Series [19] in a line: Metabolic stability in human liver microsomes assessed as parent compound remaining at […] after 10 mins. The note with it: read-out: Stability. It is filed as ADME, microsome.
Series [20] in a line: Permeability of compound at pH 5.5 by PAMPA. The format is physicochemical. As to conditions: read-out: permeability.
Series [21] in a line: Permeability across apical to basolateral side in human Caco2 cells. The format is ADME, cell-based. As to conditions: Caco-2, read-out: permeability.
Series [22] is described as follows: Protein binding in rat plasma. The format is ADME, cell-free. The note with it: read-out: PPB (converted).
Series [23] can be described thus: Permeability across basolateral to apical side in human Caco2 cells. It is filed as ADME, cell-based. As to conditions: Caco-2, read-out: permeability.

Usually half-life stands for the time in which the quantity being followed falls by half. Read a high half-life as slow loss. As a reminder, the EC50 is the midpoint of the concentration-response curve. What is called efflux ratio is the permeability from basolateral to apical divided by that in the opposite direction, in the common usage.

Some results are limits rather than exact numbers.

Chain of 5-hydroxytryptamine receptor 2B (P41595 whole entry, canonical isoform): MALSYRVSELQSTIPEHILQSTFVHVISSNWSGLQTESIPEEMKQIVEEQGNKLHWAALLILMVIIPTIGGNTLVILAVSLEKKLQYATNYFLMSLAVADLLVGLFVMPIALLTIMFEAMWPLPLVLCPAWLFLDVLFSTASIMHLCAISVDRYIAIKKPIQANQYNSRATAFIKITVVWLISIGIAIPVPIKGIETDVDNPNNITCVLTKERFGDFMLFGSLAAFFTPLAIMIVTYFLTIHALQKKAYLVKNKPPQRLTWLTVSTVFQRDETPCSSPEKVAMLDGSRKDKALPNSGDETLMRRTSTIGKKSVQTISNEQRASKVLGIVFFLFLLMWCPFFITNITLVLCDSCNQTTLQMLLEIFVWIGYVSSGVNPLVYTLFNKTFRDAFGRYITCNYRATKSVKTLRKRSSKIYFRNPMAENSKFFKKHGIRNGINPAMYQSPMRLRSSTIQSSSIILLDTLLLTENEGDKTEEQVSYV
Chain of 5-hydroxytryptamine receptor 2A (P28223 whole entry): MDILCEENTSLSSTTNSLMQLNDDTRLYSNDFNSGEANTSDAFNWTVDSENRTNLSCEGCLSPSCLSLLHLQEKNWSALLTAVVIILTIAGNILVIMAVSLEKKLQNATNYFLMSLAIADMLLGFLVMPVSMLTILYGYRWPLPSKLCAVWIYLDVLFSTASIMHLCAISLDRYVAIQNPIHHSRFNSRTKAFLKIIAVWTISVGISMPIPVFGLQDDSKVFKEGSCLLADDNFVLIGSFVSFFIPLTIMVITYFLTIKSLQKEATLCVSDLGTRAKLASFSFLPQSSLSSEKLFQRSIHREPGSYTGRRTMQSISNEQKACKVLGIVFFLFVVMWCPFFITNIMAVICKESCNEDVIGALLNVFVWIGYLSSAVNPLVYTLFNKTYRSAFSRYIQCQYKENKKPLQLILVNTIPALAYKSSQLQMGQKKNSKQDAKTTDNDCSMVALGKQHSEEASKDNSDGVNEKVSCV

On to `Cc1nc(-c2cccc3ccccc23)sc1C(=O)N1CCC(CO)CC1`, for which the values for the Papp in series [1] and in [20] were 73.9 ×10⁻⁶ cm/s and 60.7 ×10⁻⁶ cm/s, respectively. The concentration at 7 h in [2] was 35 nM; in [9], 736 nM. In addition, the results for the fraction unbound in series [3] and in series [22] were 0.005 and 0.004, respectively. In addition, the half-life was determined as 21 min in series [4] and 6 min in [7]. For the same compound, the Intrinsic activity in [5] lay in the range of 1 to 1.1. Besides, the EC50 in series [6] is more than 10 µM; in [15], more than 10 µM; in series [17], 6 nM. Further, the Kp at 1 h in series [8] amounted to 0.15. The Activity result in series [10] was “Not Active”; in [16], “Active”. Besides, the Kp at 7 h in series [11] was 0.05. The efflux ratio in series [12] came out at 0.5. For the same compound, the concentration at 1 h in series [13] is 569 nM; in series [18] it was 76 nM. In addition, the figures for the remaining at 10 min in [14] and in [19] were 24% and 80%, respectively. The Papp A→B in series [21] stood at 32.9 ×10⁻⁶ cm/s. In [23], the Papp B→A is 17.5 ×10⁻⁶ cm/s.
